A short description of data set [1]: melting temperature; fluorescence melt of hairpins on a sequencing array, two-state fit, raised by 9.35 °C to match UV melts. The note with it: sodium 0.088 M. In a few lines:
(§1)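 To match UV melts, fitted temperatures were raised by 9.35 °C. These fits were bootstrapped two-state models that gave melting temperature and folding enthalpy, combined by inverse variance over four replicates. The input was normalised Cy3 fluorescence of library hairpins with annealed Cy3 and quencher oligos on a sequenced MiSeq flow cell, imaged in 50 mM Na-HEPES pH 8.0, 25 mM NaCl in 2.5 °C steps up to 60 °C.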

Data set [2] is described as follows: folding enthalpy; higher = less favourable; fluorescence melt of hairpins on a sequencing array, two-state fit. To be noted: sodium 0.088 M. In a few lines:
as §1

Regarding GCCGAGCGAAAGCTGGGC (((.(((....))).))), the Tm in data set [1] is 68 °C. Besides, the folding enthalpy in data set [2] is -125 kJ/mol.
Taken in the same sequence, the figures for GCCGAGCGAAAGCTTAGC ((..(((....)))..)) were 39.9 °C and -61.5 kJ/mol.
The like results for GCCGAGGGAAACCTTGGC (((.(((....))).))) were, in that order, 58.3 °C and -148 kJ/mol.
Take GCCGAGGGAAACTTCGGC (((((.(....).))))): the Tm in data set [1] was 56.8 °C. For the same sequence, in data set [2], the folding enthalpy was -193 kJ/mol.
Taken in the same sequence, the figures for GCCGATGCGAAAGCAGGC (((..(((....)))))) were 58.5 °C and -84 kJ/mol.
Taken in the same sequence, the figures for GCCGATGGAAACACCGGC ((((.((....)).)))) were 52.4 °C and -180 kJ/mol.
The like results for GCCGCAGGAAACCACGGC ((((..(....)..)))) were, in that order, 42.1 °C and -85.3 kJ/mol.
Take GCCGCAGGAAACCGCGGC (((((.(....).))))): in data set [1], the Tm was determined as 67.8 °C. In data set [2], the folding enthalpy was -134 kJ/mol.
The like results for GCCGCCGAAAGGCAGGGC ((((((....)))..))) were, in that order, 66.8 °C and -85 kJ/mol.
Turning to GCCGCCGAAAGGCCAGGC ((((((....)))..))), in data set [1], the Tm is 56.1 °C. Further, the folding enthalpy in data set [2] is -85.6 kJ/mol.
Taken in the same sequence, the figures for GCCGCCGAAAGGCCGGGC ((((((....)))..))) were 60.4 °C and -70.9 kJ/mol.
Taken in the same sequence, the figures for GCCGCCGAAAGGCTGGC ((((((....))).))) were 69.2 °C and -87 kJ/mol.
GCCGCGCGAAAGCACCGC ((.(.((....)).).)): in data set [1], the Tm worked out at 46.5 °C. Further, the folding enthalpy in data set [2] is -57.9 kJ/mol.
For the sequence GCCGCGCGAAAGCCCCGC ((.(.((....)).).)), the Tm in data set [1] stood at 33.3 °C. Moreover, in data set [2], the folding enthalpy was -31.7 kJ/mol.
The like results for GCCGCGCGAAAGCGTAGC ((..(((....)))..)) were, in that order, 48.9 °C and -57.9 kJ/mol.
Taken in the same sequence, the figures for GCCGCGCGAAAGCGTCGC ((..(((....)))..)) were 58 °C and -42.1 kJ/mol.
Taken in the same sequence, the figures for GCCGCGCGAAAGCGTTGC ((..(((....)))..)) were 44.1 °C and -60.9 kJ/mol.
In the case of GCCGCGCGAAAGCTCAGC ((.(.((....)).).)), the Tm in data set [1] was found to be 35.1 °C. The folding enthalpy in data set [2] was -45 kJ/mol.
For the sequence GCCGCGGGAAACCACGGC ((((.((....)).)))), in data set [1], the Tm came to 63.6 °C. In data set [2], the folding enthalpy is -161 kJ/mol.
Taken in the same sequence, the figures for GCCGCGGGAAACCGCGAC (.(((((....))))).) were 59.7 °C and -45.1 kJ/mol.
Taken in the same sequence, the figures for GCCGCTGGAAACAGTGGC (((.(((....))).))) were 62.9 °C and -212 kJ/mol.
The like results for GCCGGACCGAAAGGTGGC (((..(((....)))))) were, in that order, 53.4 °C and -113 kJ/mol.
With GCCGGATCGAAAGATGGC (((..(((....)))))), the Tm in data set [1] worked out at 46 °C. In addition, in data set [2], the folding enthalpy is -73.5 kJ/mol.
As for GCCGGCGAAAGCCCAGGC ((((((....)))..))), the Tm in data set [1] was determined as 57.5 °C. For the same sequence, the folding enthalpy in data set [2] was -81.3 kJ/mol.
The like results for GCCGGCGAAAGCCCGGGC ((((((....)))..))) were, in that order, 62.1 °C and -73.5 kJ/mol.
The like results for GCCGGCGAAAGCCGAGGC ((((((....)))..))) were, in that order, 63.1 °C and -56.1 kJ/mol.
GCCGGCGAAAGCCGCGGC ((((((....)))..))): the Tm in data set [1] stood at 65.3 °C. In addition, the folding enthalpy in data set [2] is -49.8 kJ/mol.
The like results for GCCGGCGAAAGCCGTGGC ((((((....)))..))) were, in that order, 58.4 °C and -54.6 kJ/mol.
GCCGGGCGAAAGCCGCGC ((..(((....)))..)): the Tm in data set [1] turned out to be 60.1 °C. Also, the folding enthalpy in data set [2] is -63.5 kJ/mol.
Take GCCGGGCGAAAGCCTTGC ((..(((....)))..)): the Tm in data set [1] worked out at 40.2 °C. Also, the folding enthalpy in data set [2] was -51.8 kJ/mol.

The values are drawn from the array DNA melting data of Ke et al. (doi:10.1101/2024.01.08.574731).
